We go through 1 compound from ChEMBL document CHEMBL5331128, “Alicyclic Ring Size Variation of 4-Phenyl-2-naphthoic Acid Derivatives as P2Y14 Receptor Antagonists” (J Med Chem, 2023).

The source made the active and inactive calls. A value given as a limit tells only on which side of the number the result lay.

The target of one data set is T1, P2Y purinoceptor 14 (Mus musculus, UniProt Q9ESG6).
T1 sequence (Q9ESG6 whole entry): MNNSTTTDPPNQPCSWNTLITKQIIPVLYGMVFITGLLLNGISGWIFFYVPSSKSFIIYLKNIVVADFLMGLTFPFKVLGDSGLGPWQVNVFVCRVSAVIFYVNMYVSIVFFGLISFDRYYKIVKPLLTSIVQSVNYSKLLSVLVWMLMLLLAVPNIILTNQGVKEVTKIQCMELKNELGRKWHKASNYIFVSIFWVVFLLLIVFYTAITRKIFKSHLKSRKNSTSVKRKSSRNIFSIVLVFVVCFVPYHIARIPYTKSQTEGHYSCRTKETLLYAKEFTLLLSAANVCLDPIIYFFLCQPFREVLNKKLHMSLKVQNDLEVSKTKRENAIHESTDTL
As to the kind of experiment: Displacement of fluorescent tracer 4-(4-(1-(4-(1-(6-(3-carboxylato-4-(3-iminio-3H-xanthen-9-yl)benzamido)hexyl)-4,5-dihydro-1H-pyrrol-3-yl)butyl)piperidin-1-ium-4-yl)phenyl)-7-(4-(trifluoromethyl)phenyl)-2-naphthoate from mouse P2Y14R stably expressed in human HEK293 cells by flow cytometry. The format is cell-based. The essentials: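 Whole-cell competitive binding: CHO cells expressing hP2Y14R (or HEK-293 cells expressing mP2Y14R) incubated with AlexaFluor488-labelled antagonist tracer at 20 nM. […] Ki derived by dividing IC50 by 1.72.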
In general terms: A flow cytometer gives signals particle by particle.

A short description of data set [1]: Selectivity ratio, ratio of IC50 for displacement of fluorescent tracer 4-(4-(1-(4-(1-(6-(3-carboxylato-4-(3-iminio-3H-xanthen-9-yl)benzamido)hexyl)-4,5-dihydro-1H-pyrrol-3-yl)butyl)piperidin-1-ium-4-yl)phenyl)-7-(4-(trifluoromethyl)phenyl)-2-naphthoate from mouse P2Y14R stably expressed in human HEK293 cells to IC50 for displacement of fluorescent tracer 4-(4-(1-(4-(1-(6-(3-carboxylato-4-(3-iminio-3H-xanthen-9-yl)benzamido)hexyl)-4,5-dihydro-1H-pyrrol-3-yl)butyl)piperidin-1-ium-4-yl)phenyl)-7-(4-(trifluoromethyl)phenyl)-2-naphthoate from human P2Y14R stably expressed in CHO cells. The class given is cell-based.

Data set [2] concerns the target 5-hydroxytryptamine receptor 1B (Homo sapiens, UniProt P28222). As to the kind of experiment: Displacement of [3H]-5-CT from human 5-HT1B receptor assessed as inhibition constant by radioligand displacement assay. In general terms: Displacement assays read how much labelled ligand stays bound in the presence of the test substance.
The target of data set [3] is T2, Muscarinic acetylcholine receptor M5 (Homo sapiens, UniProt P08912).
T2 sequence (P08912 whole entry): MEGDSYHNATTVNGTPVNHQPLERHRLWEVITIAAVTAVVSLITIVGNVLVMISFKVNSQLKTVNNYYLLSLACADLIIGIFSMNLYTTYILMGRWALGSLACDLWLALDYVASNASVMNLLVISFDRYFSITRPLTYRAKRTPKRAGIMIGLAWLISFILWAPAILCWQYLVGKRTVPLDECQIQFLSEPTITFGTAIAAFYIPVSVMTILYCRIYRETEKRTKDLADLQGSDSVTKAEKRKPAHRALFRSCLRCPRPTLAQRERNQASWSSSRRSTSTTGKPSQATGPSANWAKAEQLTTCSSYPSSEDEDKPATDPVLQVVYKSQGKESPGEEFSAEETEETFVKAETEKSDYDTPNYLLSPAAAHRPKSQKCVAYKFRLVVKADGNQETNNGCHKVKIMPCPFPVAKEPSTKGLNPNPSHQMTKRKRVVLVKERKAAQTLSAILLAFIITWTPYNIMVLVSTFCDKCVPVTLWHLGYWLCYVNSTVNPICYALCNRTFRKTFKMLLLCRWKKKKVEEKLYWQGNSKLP
As to the kind of experiment: Displacement of […] from human muscarinic M5 receptor assessed as inhibition constant by radioligand displacement assay.

Data set [4] can be described thus: Acute toxicity in Wistar rat assessed as morbidity at 1 to 10 mg/kg, ip and measured upto 24 hrs. Conditions: in vivo, dose 1-10 mg/kg. The class given is organism-based. The essentials:
(§1)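 Male Wistar rats; single dose at 1, 3 or 10 mg/kg i.p., or 0.5 mg/kg i.v. Animals were watched for mortality and morbidity over the experimental period, in the course of a plasma pharmacokinetic study.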

Data set [5] is described as follows: Acute toxicity in Wistar rat assessed as morbidity at 0.5 mg/kg, iv and measured upto 24 hrs. The class given is organism-based. Conditions: in vivo. A digest of the protocol:
as §1

A short description of data set [6]: Half life in Wistar rat at 3 mg/kg, ip and measured upto 24 hrs. The class given is ADME, organism-based. Conditions: in vivo.
Data set [7] is described as follows: Cmax in Wistar rat plasma at 1 mg/kg, ip and measured upto 24 hrs. The format is ADME, organism-based. The arrangement: time < 24 hrs, dose 1 mg/kg, route ip.
Data set [8] can be described thus: Cmax in Wistar rat plasma at 3 mg/kg, ip and measured upto 24 hrs. The format is ADME, organism-based. The arrangement: dose 3 mg/kg, time < 24 hrs, route ip.
A short description of data set [9]: Stability in simulated intestinal fluid assessed as parent compound remaining after 120 mins. Conditions: simulated gi fluid, 2 h. The format is ADME. A digest of the protocol: (§2)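 Incubation in simulated gastric or intestinal fluid; percent parent remaining read at 120 min.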
Data set [10] in a line: Stability in simulated gastric fluid assessed as parent compound remaining after 120 mins. The format is ADME. As to conditions: simulated gi fluid, 2 h. The essentials:
as §2

For a further data set, the target named is Cytochrome P450 2D6 (Homo sapiens, UniProt P10635). The data set can be described thus: Inhibition of CYP2D6 (unknown origin). The class given is ADME.
Chain of Cytochrome P450 2D6 (P10635 whole entry): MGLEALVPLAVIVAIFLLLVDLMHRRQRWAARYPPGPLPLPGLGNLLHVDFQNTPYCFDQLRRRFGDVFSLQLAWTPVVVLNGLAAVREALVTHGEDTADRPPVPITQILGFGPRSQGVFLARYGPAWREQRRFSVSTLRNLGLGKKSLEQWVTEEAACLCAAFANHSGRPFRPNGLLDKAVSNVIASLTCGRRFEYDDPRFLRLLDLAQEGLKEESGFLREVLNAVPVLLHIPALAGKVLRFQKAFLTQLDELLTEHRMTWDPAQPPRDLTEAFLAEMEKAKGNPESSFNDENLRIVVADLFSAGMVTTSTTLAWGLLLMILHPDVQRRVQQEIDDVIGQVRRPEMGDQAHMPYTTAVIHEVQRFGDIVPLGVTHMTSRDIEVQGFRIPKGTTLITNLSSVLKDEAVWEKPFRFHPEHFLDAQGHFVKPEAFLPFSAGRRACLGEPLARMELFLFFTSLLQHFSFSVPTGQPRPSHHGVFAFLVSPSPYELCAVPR
Data set [11] is described as follows: Stability in rat plasma assessed as parent compound remaining at 1 uM and measured at 120 mins by LC-MS/MS analysis. The format is ADME, cell-free. As to conditions: 2 h. A digest of the protocol:
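Plasma from human, rat and mouse; percent parent remaining at 120 min.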

Data set [12] is described as follows: Microsomal stability in rat liver microsomes assessed as half life. The format is ADME, Microsome. A general note: Microsomes from liver hold many membrane-bound enzymes, among them those of drug oxidation.
The target of data set [13] is Voltage-gated inwardly rectifying potassium channel KCNH2 (Homo sapiens, UniProt Q12809). As to the kind of experiment: Inhibition of human ERG stably expressed in human HEK293 cells incubated for 2 hrs by TAMRA based fuorescence polarization assay. The class given is toxicity, cell-based. The essentials:
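hERG inhibition measured in a fluorescent dye-binding assay.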

For data set [14], the system named is Mus musculus. As to the kind of experiment: Antiallodynic activity in CCI surgery neuropathic pain Hsd:ICR mouse model assessed as reversal of mechano-allodynia by measuring paw withdrawal threshold at 10 micromol/kg,ip and measured at 0.5 hrs by von frey test. Conditions: dose 10.0 µmol/kg. The format is functional, organism-based. A digest of the protocol:
(§3)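 CCI neuropathic pain in adult male Hsd:ICR (CD-1) mice (20–30 g). Single i.p. injection on day 7 after sciatic nerve constriction, at peak pain. Vehicle 10% (Kolliphor HS 15:DMSO 5:95) in saline, 0.2 mL. Paw withdrawal threshold by von Frey filaments on ipsilateral and contralateral hindpaws. Mean ± SD; two-way ANOVA with Dunnett's test versus day 0 and day 7.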

In data set [15] the test system is Mus musculus. As to the kind of experiment: Antiallodynic activity in CCI surgery neuropathic pain Hsd:ICR mouse model assessed as reversal of mechano-allodynia by measuring paw withdrawal threshold at 10 micromol/kg,ip and measured upto 5 days by von frey test. The class given is functional, organism-based. Conditions: dose 10.0 µmol/kg, time <= 5.0 day. The essentials: as §3

Data set [16] deals with Mus musculus. As to the kind of experiment: Anti-asthmatic activity against OVA/Aspergillus-sensitized protease-mediated C57BL/6J mouse model allergic asthma assessed as reduction in lymphocytes in BAL fluid at 10 mg/kg,ip followed by 0.5 hrs OVA challenge and measured after 48 hrs. As to conditions: time 48.5 hrs. The format is functional, organism-based.
Data set [17] deals with Mus musculus. The data set can be described thus: Protection against cardiac ischemia/reperfusion induced C57BL/6J mouse injury model assessed as reduction in infarct area by measuring AAR/TTA ratio at 2 mg/kg, sc prior to 0.5 hrs of myocardial ischemia and 48 h of reperfusion (Rvb= […]). The class given is functional. More on the design: scale not given: the % may be the effect or the level left. Conditions: time 48.5 hrs.

Chain of Voltage-gated inwardly rectifying potassium channel KCNH2 (Q12809 whole entry): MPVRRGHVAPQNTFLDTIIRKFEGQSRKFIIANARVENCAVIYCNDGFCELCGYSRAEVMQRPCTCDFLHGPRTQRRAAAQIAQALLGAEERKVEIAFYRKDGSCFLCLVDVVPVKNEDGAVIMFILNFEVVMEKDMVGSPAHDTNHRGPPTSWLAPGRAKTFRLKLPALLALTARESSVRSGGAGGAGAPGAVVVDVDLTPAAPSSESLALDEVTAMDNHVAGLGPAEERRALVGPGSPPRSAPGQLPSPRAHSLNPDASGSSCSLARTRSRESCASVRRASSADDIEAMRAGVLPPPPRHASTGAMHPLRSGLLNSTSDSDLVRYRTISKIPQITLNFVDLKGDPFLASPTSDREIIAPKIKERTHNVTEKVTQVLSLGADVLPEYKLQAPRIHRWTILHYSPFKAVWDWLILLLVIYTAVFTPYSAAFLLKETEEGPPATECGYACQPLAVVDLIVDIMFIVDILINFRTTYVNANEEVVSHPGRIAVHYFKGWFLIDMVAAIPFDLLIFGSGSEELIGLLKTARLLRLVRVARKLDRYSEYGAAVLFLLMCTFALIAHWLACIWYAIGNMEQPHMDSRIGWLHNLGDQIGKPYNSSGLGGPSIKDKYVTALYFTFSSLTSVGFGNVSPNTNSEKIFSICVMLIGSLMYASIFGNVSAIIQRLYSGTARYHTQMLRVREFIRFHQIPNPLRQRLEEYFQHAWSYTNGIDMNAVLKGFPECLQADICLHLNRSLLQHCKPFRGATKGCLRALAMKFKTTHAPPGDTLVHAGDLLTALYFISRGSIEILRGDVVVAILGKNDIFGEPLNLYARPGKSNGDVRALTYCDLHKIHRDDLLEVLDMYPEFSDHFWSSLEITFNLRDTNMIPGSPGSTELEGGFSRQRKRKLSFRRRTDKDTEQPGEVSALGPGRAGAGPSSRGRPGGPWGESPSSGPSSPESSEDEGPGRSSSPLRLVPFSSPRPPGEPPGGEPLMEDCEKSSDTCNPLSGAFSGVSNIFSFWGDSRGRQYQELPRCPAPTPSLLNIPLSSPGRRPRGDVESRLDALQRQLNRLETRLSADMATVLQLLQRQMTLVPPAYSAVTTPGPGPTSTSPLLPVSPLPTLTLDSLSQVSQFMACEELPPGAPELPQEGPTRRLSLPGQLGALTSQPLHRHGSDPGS
Chain of 5-hydroxytryptamine receptor 1B (P28222 whole entry): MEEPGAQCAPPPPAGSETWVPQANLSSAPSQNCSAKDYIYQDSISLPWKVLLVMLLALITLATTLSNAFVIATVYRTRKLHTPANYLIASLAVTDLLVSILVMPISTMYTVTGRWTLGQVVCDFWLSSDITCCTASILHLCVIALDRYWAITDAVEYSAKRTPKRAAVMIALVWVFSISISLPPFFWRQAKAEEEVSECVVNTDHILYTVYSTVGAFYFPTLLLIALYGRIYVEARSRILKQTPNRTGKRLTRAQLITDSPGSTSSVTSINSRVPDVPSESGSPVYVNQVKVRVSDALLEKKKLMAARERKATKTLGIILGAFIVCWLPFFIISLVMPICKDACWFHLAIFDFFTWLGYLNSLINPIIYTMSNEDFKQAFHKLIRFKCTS

In the case of `O=C(O)c1cc(-c2ccc([C@]3(O)[C@@H]4CNC[C@H]3C4)cc2)c2ccc(-c3ccc(C(F)(F)F)cc3)cc2c1`, the IC50 (in general, the point on the concentration scale where inhibition reaches its midpoint) at P2Y purinoceptor 14 is 0.0048 µM; against Cytochrome P450 2D6, greater than 30 µM; in data set [13] it was greater than 30 µM. Also, the Ratio IC50 in data set [1] is 0.811. The Ki in [2] and in [3] was 6 µM each time. For the same compound, the Activity result is reported as “Non-Toxic” in data set [4], “Non-Toxic” in data set [5] and 33.7% in the data set on Mus musculus [17]. The figures for the t1/2 in [6] and in data set [12] were 4.32 h and 5.7 h, respectively. Further, the maximum concentration (Cmax) (usually the maximum level reached in the sampled fluid or tissue) was found to be 500 nM in [7] and 1300 nM in data set [8]. Further, the Stability in [9] is on record as 93.3%; in data set [10], 69.8%; in data set [11] it was 81.3%. For the same compound, the result in the data set on Mus musculus [14] and in the data set with Mus musculus [15] was Active. Moreover, the outcome in the data set on Mus musculus [16] was inactive.
